Two molecules from ChEMBL document CHEMBL4118248, “Small Molecule Proprotein Convertase Subtilisin/Kexin Type 9 (PCSK9) Inhibitors: Hit to Lead Optimization of Systemic Agents” (J Med Chem, 2018) can be followed below.

The source made the active and inactive calls. No cut-off for these calls is given here.

Data set [1] deals with T1, Voltage-gated inwardly rectifying potassium channel KCNH2 (Homo sapiens, UniProt Q12809). As to the kind of experiment: Inhibition of human ERG by patch clamp method.
The subject of data set [2] is Rattus norvegicus. As to the kind of experiment: In vivo drugmetabolism in rat assessed as (R)-N-(3-Chloropyridin-2-yl)-4-(6-(methylamino)pyrazin-2-yl)-N-(piperidin-3-yl)benzamide formation. In kind it is ADME, organism-based.
For data set [3], the target named is 80S Ribosome. Briefly: Binding affinity to 80S ribosome in human HuH7 cells assessed as inhibition of PCSK9 mRNA translation after overnight incubation by ELISA. As to conditions: huh-7. In kind it is cell-based. Summed up: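 Huh7 cells kept in high-glucose DMEM, 10% BSA-free FBS, 2 mM L-glutamine, pen/strep at 37 °C, 5% CO2. Plated 7,500/well with compound or vehicle and incubated overnight (16-20 h). Secreted PCSK9 in the medium read by AlphaLISA: two antibodies to different mature-PCSK9 epitopes, biotinylated antibody 3 nM final, acceptor beads 10 µg/mL, 0.5 h rt; streptavidin donor beads 40 µg/mL, 1 h rt.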

Another data set deals with Bone marrow cell. As to the kind of experiment: Cytotoxicity against rat bone marrow cells assessed as reduction in cell viability after 72 hrs by CellTiter-Glo assay. The class given is cell-based.
The nature of data set [4]: Intrinsic clearance in human liver microsomes. As to conditions: read-out: CLH. The class given is ADME, microsome.
The next data set deals with Rhesus monkey. As to the kind of experiment: In vivo drugmetabolism in non-human primate assessed as (R)-N-(3-Chloropyridin-2-yl)-4-(6-(methylamino)pyrazin-2-yl)-N-(piperidin-3-yl)benzamide formation. In kind it is ADME, organism-based, Macaca mulatta.
The nature of data set [5]: Lipophilicity, log D of the compound by shake flask method. The settings on record: octanol/water. In kind it is physicochemical. In short, it runs like this:
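LogD measured by the shake-flask method.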

For data set [6], the target named is T1, Voltage-gated inwardly rectifying potassium channel KCNH2. Briefly: Inhibition of dofetilide binding to human ERG by fluorescence polarization assay.
Data set [7] deals with Rattus norvegicus. As to the kind of experiment: Toxicity in Crl:CD(SD) rat assessed as single cell necrosis in crypt cells in ileum at 50 mg/kg/day, po daily via gavage for 14 days measured on day 15 post last dose. The class given is organism-based. The settings on record: in vivo, 336 h.
For a further data set, the target named is CYP2D6 (Homo sapiens, UniProt P10635). As to the kind of experiment: Inhibition of CYP2D6 (unknown origin) at 3 uM relative to control. In kind it is ADME. Summed up: (§1)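 Inhibition of CYP1A2, 2D6, 2C9 and 3A4 reported as IC50, or as percent inhibition at 3 µM.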
A further data set has as its system IEC-6. As to the kind of experiment: Cytotoxicity against rat IEC-6 cells assessed as reduction in cell viability after 3 days by CellTiter-Glo assay. The class given is cell-based. The settings on record: IEC-6, 72 h. Summed up: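 Rat intestinal epithelial IEC-6 cells; viability read by CellTiter-Glo ATP luminescence.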
The test system of data set [8] is Rattus norvegicus. Briefly: Toxicity in Crl:CD(SD) rat assessed as discolored/mottled liver at 50 mg/kg/day, po daily via gavage for 14 days measured on day 15 post last dose. As to conditions: in vivo, 336 h. In kind it is organism-based. In short, it runs like this: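 Male rats, 5 per group, given vehicle or compound at 50 mg/kg/day by oral gavage for 14 days. Mortality, clinical signs and hematology monitored throughout. Necropsy on day 15 with microscopy of bone marrow, ileum, duodenum, jejunum and liver. Toxicokinetics at 1, 3, 6 and 24 h post-dose on day 14.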

Data set [9] has as its system Rattus norvegicus. Briefly: Toxicity in Crl:CD(SD) rat at 50 mg/kg/day, po daily via gavage for 14 days measured on day 15 post last dose. The class given is organism-based. The settings on record: in vivo, 336 h. Summed up: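 Male rats, 5 per group, given vehicle or test compound at 50 mg/kg by daily oral gavage for 14 days. Mortality, clinical signs and hematology were monitored throughout. Toxicokinetics were sampled at 1, 3, 6 and 24 h post-dose on day 14. Necropsy was on day 15, with microscopic evaluation of bone marrow, ileum, duodenum, jejunum and liver.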

Data set [10] has as its system Rattus norvegicus. As to the kind of experiment: Toxicity in Crl:CD(SD) rat assessed as mortality at 500 mg/kg/day, po daily via gavage for 14 days. The class given is organism-based. As to conditions: in vivo, 336 h. In short, it runs like this: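 Rats dosed orally at 50, 150 and 500 mg/kg/day for 14 days; crypt epithelium of duodenum/jejunum examined histologically and mortality recorded.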

Data set [11] is described as follows: Cytotoxicity against human CD34-positive hematopoietic progenitor cells assessed as reduction in cell viability after 72 hrs by CellTiter-Glo assay. The class given is cell-based.
Data set [12] relates to Rattus norvegicus. Briefly: Toxicity in Crl:CD(SD) rat at 50 mg/kg/day, po daily via gavage for 14 days. In kind it is organism-based. The settings on record: in vivo, 336 h.
The nature of data set [13]: Fraction unbound in rat plasma. In kind it is ADME, cell-free. Summed up:
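Unbound fraction measured in rat plasma.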

A further data set has as its target T2, CYP1A2 (Homo sapiens, UniProt P05177).
T2 sequence (P05177 whole entry): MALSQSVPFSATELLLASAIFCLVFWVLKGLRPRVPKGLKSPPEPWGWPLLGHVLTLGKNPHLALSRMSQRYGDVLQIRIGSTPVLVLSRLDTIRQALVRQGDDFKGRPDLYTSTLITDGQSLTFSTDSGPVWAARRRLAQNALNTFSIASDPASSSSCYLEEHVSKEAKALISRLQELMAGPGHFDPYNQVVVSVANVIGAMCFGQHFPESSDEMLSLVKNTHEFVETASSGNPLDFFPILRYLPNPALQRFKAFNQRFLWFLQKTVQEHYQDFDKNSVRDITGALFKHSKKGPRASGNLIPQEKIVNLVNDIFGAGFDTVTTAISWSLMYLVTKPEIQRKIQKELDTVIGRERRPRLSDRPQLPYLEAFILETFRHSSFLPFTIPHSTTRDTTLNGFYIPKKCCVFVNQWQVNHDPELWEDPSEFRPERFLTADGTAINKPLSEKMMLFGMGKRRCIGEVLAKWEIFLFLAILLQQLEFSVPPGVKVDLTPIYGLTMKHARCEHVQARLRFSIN
Briefly: Inhibition of CYP1A2 (unknown origin) at 3 uM relative to control. The class given is ADME. Summed up: as §1

The subject of another data set is Mus musculus. Briefly: Inhibition of PCSK9 secretion in plasma of humanized PCSK9 C57BL6J mouse assessed as free plasma concentration required to show effect at 30 to 100 mg/kg, po via gavage measured up to 24 hrs by ELISA. In kind it is functional. In short, it runs like this: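 Humanized PCSK9 mice given a single oral dose of 30 or 100 mg/kg, with vehicle group. Plasma PCSK9 followed over 0-24 h and normalized to t = 0. Free effective concentration derived from the whole time course with an indirect-effect PK/PD model.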

The nature of data set [14]: Total Cmax in Crl:CD(SD) rat at 50 mg/kg/day, po daily via gavage for 14 days measured on day 14 post last dose up to 24 hrs. Details: dose 50 mg/kg/day, route oral. The class given is ADME, organism-based. As to conditions: in vivo.
A short description of data set [15]: Intrinsic clearance in rat liver microsomes. The class given is ADME, microsome. The settings on record: read-out: CLH.
A short description of data set [16]: Permeability from apical to basolateral side in MDCK cells harboring MDR1. In kind it is ADME, cell-based, Canis lupus familiaris. As to conditions: dog, read-out: permeability. In short, it runs like this:
(§2)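 Bidirectional permeability across MDR1-transfected MDCK monolayers, apical-to-basolateral and basolateral-to-apical; Papp reported in 10^-6 cm/s.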

Data set [17] concerns Ribosome. As to the kind of experiment: Binding affinity to 80S ribosome in rat IEC-6 cells assessed as induction of changes in Cox15 nascent chain expression at 4 uM by ribosome profiling method. The class given is cell-based. Summed up:
(§3)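 Rat IEC-6 cells exposed 1 h to 4 µM compound or vehicle, followed by ribosome profiling. Cumulative read fractions along annotated protein regions compared with vehicle. RPKM taken from reads 3' of the Dmax position when the Dmax Z-score is >2.0, otherwise 3' of codon 50.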

The next data set deals with CYP3A4 (Homo sapiens, UniProt P08684). Briefly: Inhibition of CYP3A4 (unknown origin) at 3 uM relative to control. In kind it is ADME. In short, it runs like this: as §1
The target of a further data set is CYP2C9 (Homo sapiens, UniProt P11712). Briefly: Inhibition of CYP2C9 (unknown origin) at 3 uM relative to control. The class given is ADME. In short, it runs like this: as §1
In data set [18] the test system is Rattus norvegicus. As to the kind of experiment: Toxicity in Crl:CD(SD) rat assessed as mortality at >= 150 mg/kg/day, po daily via gavage for 14 days measured on day 15 post last dose. In kind it is organism-based. The settings on record: in vivo, 336 h.
Data set [19] is described as follows: Permeability from basolateral to apical side in MDCK cells harboring MDR1. The class given is ADME, cell-based, Canis lupus familiaris. As to conditions: dog, read-out: permeability. Summed up: as §2
Data set [20] can be described thus: Total plasma concentration in Crl:CD(SD) rat at 50 mg/kg/day, po daily via gavage for 14 days measured on day 14 post last dose up to 24 hrs. In kind it is ADME, organism-based. The settings on record: in vivo.
Data set [21] can be described thus: Selectivity index, ratio of IC50 for cytotoxicity against rat bone marrow cells to IC50 for 80S ribosome in human HuH7 cells harboring pCMV-truncated human PCSK9 (1 to 152 residues)-proLuc. The class given is toxicity, cell-based. The settings on record: read-out: Ratio IC50.
Data set [22] can be described thus: Apparent permeability in RRCK cells. The settings on record: dog, MDCK. The class given is ADME, cell-based, Canis lupus familiaris, MDCKII-LE. In short, it runs like this:
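Passive permeability measured in RRCK cells, a modified Madin-Darby canine kidney line; Papp reported in 10^-6 cm/s.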

Data set [23] concerns the target 80S Ribosome. Briefly: Binding affinity of [3H]PF-06446846 to human 80S ribosome.
The target of data set [24] is 80S Ribosome. Briefly: Binding affinity to 80S ribosome in human HuH7 cells harboring pCMV-truncated human PCSK9 (1 to 152 residues)-proLuc assessed as inhibition of PCSK9 mRNA translation after overnight incubation by luciferase reporter gene assay. In kind it is cell-based. The settings on record: huh-7. In short, it runs like this: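 Huh7 cells stably carry human PCSK9 prodomain (aa 1-152) fused to firefly luciferase (aa 2-550) in pcDNA3.1, kept under 900 µg/mL Geneticin. Plated 10,000/well in phenol red-free DMEM/10% FBS and left 4 h, then compound added (top final 20 µM, 0.5% DMSO). Incubated overnight at 37 °C, luminescence read with SteadyGlo.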

Data set [25] has as its system Ribosome. As to the kind of experiment: Binding affinity to 80S ribosome in rat IEC-6 cells assessed as induction of changes in Ndc80 nascent chain expression at 4 uM by ribosome profiling method. The class given is cell-based. Summed up: as §3

T1 sequence (Q12809 whole entry): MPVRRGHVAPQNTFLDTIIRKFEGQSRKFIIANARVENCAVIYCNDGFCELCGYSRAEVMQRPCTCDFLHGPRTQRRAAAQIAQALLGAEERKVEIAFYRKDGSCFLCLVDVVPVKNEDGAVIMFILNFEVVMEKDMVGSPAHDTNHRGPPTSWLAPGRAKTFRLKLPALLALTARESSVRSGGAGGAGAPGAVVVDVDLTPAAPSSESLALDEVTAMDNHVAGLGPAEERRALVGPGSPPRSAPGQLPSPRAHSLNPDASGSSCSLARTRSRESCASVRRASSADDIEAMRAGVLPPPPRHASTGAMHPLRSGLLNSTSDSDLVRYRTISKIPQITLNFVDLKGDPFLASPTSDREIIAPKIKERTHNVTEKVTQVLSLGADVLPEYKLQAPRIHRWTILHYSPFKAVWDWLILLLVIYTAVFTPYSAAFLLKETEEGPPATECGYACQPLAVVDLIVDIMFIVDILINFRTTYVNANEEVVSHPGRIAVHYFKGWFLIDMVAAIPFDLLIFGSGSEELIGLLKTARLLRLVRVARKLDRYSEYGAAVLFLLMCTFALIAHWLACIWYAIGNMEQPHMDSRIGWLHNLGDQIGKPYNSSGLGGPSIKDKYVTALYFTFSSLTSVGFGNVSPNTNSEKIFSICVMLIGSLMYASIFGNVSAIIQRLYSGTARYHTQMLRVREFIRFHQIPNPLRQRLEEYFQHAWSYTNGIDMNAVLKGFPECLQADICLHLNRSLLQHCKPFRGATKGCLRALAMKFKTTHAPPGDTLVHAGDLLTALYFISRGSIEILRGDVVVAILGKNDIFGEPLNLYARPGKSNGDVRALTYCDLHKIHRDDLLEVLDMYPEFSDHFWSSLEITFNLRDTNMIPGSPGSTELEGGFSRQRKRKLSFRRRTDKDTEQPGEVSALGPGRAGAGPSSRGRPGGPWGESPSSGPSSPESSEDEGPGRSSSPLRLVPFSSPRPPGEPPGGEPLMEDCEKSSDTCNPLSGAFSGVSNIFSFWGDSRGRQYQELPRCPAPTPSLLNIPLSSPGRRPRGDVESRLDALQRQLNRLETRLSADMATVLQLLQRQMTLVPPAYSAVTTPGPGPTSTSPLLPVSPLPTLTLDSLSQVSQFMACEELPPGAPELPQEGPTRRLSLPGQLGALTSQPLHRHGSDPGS
CYP2D6, sequence (P10635 whole entry): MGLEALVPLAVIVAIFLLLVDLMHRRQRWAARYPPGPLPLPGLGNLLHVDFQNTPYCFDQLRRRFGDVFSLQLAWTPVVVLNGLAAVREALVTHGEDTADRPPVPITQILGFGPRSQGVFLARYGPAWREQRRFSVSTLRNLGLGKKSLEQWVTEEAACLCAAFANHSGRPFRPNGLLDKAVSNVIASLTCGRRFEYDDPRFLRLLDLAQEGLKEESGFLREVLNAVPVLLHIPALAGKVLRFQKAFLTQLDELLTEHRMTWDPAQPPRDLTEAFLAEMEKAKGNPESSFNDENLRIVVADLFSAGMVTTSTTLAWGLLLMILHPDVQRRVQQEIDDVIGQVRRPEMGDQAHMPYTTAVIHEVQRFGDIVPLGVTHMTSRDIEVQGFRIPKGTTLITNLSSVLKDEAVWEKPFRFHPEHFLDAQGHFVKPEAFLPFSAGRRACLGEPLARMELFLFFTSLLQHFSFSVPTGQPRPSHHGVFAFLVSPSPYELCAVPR
CYP2C9, sequence (P11712 whole entry): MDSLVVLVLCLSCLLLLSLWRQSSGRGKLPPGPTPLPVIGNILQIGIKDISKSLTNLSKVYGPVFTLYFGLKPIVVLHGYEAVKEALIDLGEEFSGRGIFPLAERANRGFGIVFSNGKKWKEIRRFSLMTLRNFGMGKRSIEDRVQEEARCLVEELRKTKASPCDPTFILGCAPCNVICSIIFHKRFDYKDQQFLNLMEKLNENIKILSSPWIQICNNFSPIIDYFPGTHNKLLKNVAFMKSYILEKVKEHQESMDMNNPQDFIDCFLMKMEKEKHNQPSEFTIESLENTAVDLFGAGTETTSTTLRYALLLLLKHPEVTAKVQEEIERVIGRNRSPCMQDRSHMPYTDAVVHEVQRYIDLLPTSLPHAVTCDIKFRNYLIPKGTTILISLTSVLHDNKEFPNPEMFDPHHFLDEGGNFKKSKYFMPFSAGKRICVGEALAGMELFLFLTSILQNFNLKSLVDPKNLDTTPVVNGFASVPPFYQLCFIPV
CYP3A4, sequence (P08684 whole entry): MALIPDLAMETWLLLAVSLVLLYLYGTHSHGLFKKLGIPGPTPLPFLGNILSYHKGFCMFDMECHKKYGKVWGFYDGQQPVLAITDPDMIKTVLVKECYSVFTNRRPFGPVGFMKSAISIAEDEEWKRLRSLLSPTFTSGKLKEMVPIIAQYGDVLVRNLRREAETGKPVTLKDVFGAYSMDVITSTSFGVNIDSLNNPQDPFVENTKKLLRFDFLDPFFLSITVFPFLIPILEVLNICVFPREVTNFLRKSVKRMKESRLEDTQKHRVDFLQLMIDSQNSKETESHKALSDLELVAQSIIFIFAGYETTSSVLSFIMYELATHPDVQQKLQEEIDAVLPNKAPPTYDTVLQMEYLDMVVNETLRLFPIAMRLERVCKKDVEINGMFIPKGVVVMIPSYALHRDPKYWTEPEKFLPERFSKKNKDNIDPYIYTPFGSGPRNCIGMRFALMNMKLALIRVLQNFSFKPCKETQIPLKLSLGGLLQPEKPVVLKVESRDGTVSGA

On to `CN(C)c1cncc(-c2ccc(C(=O)N(c3ncccc3Cl)[C@@H]3CCCNC3)cc2)n1`, for which the IC50 was found to be 43.2 µM in data set [1], 2.97 µM on 80S Ribosome [3] and 30.1 µM in the data set on Bone marrow cell. Also, the figures for the Drug metabolism result in the data set on Rattus norvegicus [2] and in the data set with Rhesus monkey were “Metabolite_Detected” and “Metabolite_Notdetected”, respectively. For the same molecule, the microsomal CLint in data set [4] stood at 18.2 µL/min/mg. The molecule further yielded a logD in data set [5] of 1.37. Further, the Ki in data set [6] was 14.1 µM.

Turning to `Cc1cnc2c(c1)nnn2-c1ccc(C(=O)N(c2ncccc2Cl)[C@@H]2CCCNC2)nc1`, the IC50 in data set [1] is 3.6 µM; in the data set on IEC-6 it was over 20 µM; in data set [11], over 20 µM; on 80S Ribosome [3], 1.37 µM; in the data set on Bone marrow cell, 20 to 65 µM; at 80S Ribosome [24], 0.85 µM. For the same molecule, the Activity result was “Non-Toxic” in the data set with Rattus norvegicus [7]; “Toxic” in the data set with Rattus norvegicus [8]; “Non-Toxic” in the data set with Rattus norvegicus [9]; “Toxic” in the data set on Rattus norvegicus [10]; “Toxic” with Rattus norvegicus [18]. For the same molecule, the inhibition at 3 µM on CYP2D6, at CYP1A2, against CYP3A4 and against CYP2C9 was under 13% each time. For the same molecule, the no-observed-adverse-effect level (NOAEL) in the data set on Rattus norvegicus [12] is 4.231 µM. Further, the unbound share (fraction unbound) in [13] was determined as 0.24. Besides, in the data set with Mus musculus, the “Cp(f)” value amounted to 175 nM. In [14], the Cmax came to 9660 ng/mL. Moreover, the microsomal CLint in data set [15] was 15.1 µL/min/mg; in [4], 9.3 µL/min/mg. Also, the Papp A→B in data set [16] amounted to 1.3 ×10⁻⁶ cm/s. The result in the data set with Ribosome [17] and in the data set with Ribosome [25] was Active. Besides, the Papp B→A in data set [19] was determined as 19.9 ×10⁻⁶ cm/s. This molecule yielded a concentration in [20] of 15.9 µM. Moreover, in data set [21], the selectivity ratio was over 30. Further, in data set [5], the logD came to 0.7. Further, the Papp in data set [22] stood at 6.2 ×10⁻⁶ cm/s. For the same molecule, the results for the Ki (on 80S Ribosome [23]; in [6]) were 63 µM and 5.9 µM, respectively.
